In ChEMBL document CHEMBL1154548, “Synthesis and initial evaluation of novel, non-peptidic antagonists of the alpha(v)-integrins alpha(v)beta(3) and alpha(v)beta(5)” (Bioorg Med Chem Lett, 2009) one finds IC50 and Papp data, which are given here for 8 compounds.

Where only a bound is given, the exact number is not on record here.

One data set deals with Integrin alpha-V (Homo sapiens, UniProt P06756+P18084). The experiment in a line: Binding affinity to human integrin alphavbeta5 receptor by TRF assay. The essentials: (§1)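 Wells were coated with αvβ3 or αvβ5 overnight at 4 °C in buffer A (50 mM Tris–HCl pH 7.4, 100 mM NaCl, 1 mM each MgCl₂, CaCl₂, MnCl₂), then blocked with 1% BSA for 1 h at RT. Compound and 20 nM Eu³⁺-vitronectin in buffer A plus DTPA and 0.05% BSA were added for 1 h at RT. Wells were washed, enhancement solution was added for 10 min with shaking, and time-resolved fluorescence was read.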
Sequence of Integrin alpha-V (P06756 whole entry, one chain of several): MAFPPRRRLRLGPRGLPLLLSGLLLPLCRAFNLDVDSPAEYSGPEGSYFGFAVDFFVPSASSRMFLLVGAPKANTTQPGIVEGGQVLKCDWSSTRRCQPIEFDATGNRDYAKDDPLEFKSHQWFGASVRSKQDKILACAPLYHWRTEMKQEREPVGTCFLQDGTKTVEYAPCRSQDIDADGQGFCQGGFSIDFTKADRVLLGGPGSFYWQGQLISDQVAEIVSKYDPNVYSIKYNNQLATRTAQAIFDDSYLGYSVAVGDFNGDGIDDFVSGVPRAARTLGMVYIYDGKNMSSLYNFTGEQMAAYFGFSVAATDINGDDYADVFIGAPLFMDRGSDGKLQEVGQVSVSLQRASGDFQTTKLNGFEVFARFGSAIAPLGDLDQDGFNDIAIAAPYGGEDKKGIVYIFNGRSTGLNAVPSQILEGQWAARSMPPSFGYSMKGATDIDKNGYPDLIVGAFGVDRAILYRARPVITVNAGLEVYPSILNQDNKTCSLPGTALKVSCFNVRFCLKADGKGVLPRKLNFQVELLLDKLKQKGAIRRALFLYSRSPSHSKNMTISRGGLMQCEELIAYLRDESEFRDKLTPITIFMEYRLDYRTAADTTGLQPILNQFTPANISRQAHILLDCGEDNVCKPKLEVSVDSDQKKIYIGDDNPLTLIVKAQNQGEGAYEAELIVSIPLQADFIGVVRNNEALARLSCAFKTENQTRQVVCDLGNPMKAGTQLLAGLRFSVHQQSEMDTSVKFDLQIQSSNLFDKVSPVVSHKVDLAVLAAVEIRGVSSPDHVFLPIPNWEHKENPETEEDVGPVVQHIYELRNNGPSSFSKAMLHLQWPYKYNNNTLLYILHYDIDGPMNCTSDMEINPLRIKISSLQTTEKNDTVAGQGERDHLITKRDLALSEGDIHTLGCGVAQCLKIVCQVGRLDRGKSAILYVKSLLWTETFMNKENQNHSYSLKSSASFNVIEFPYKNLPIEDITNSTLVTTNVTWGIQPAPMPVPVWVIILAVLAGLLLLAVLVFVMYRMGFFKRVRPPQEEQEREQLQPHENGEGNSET

The target of the next data set is Integrin alpha-V/beta-3 (Homo sapiens, UniProt P05106+P06756). Description: Binding affinity to human integrin alphavbeta3 receptor by TRF assay. Put shortly: as §1
Sequence of Integrin alpha-V/beta-3 (P05106 27-788 limits assumed): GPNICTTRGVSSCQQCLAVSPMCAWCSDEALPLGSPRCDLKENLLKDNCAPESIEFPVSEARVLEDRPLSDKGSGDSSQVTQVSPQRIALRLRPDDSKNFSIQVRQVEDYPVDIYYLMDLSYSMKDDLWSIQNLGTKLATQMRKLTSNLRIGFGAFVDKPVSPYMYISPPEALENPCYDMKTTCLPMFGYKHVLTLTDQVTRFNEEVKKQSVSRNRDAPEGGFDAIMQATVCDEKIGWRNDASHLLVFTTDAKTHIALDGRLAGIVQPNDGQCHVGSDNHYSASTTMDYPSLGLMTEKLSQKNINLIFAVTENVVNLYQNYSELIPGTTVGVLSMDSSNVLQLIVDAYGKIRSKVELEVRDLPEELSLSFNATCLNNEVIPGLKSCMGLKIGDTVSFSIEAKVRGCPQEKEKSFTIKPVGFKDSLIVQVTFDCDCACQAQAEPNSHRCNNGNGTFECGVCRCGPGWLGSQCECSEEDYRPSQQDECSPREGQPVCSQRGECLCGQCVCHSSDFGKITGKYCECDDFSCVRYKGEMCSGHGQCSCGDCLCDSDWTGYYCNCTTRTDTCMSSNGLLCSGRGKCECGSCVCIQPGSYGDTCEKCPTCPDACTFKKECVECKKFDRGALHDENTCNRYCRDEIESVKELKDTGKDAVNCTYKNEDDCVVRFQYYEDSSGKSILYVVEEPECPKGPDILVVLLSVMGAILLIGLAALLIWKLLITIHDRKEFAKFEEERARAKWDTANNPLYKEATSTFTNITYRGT
Sequence of Integrin alpha-V/beta-3 (P06756 31-889 limits assumed): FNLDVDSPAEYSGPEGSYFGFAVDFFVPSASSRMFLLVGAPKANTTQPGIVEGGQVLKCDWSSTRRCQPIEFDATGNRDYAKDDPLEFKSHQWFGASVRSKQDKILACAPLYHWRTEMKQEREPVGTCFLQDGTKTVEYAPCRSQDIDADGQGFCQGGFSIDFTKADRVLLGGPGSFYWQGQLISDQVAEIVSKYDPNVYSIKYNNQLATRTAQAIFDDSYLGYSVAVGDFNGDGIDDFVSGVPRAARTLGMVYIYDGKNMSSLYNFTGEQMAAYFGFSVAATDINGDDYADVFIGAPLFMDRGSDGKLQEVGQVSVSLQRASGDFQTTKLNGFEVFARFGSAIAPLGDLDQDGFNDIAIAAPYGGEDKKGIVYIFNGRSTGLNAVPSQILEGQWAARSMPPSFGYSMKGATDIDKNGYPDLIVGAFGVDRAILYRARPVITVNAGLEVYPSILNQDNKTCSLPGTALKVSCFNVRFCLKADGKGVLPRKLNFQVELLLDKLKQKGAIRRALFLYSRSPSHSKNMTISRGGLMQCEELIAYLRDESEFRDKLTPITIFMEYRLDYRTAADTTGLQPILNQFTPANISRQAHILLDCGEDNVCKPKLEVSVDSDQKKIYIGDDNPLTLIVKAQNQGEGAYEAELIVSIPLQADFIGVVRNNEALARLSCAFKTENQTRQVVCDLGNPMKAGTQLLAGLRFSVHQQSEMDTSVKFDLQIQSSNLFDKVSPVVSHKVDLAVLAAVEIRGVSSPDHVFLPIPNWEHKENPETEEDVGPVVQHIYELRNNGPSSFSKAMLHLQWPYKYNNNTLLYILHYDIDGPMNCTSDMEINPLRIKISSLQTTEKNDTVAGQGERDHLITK
Sequence of Integrin alpha-V/beta-3 (P06756 891-1048 limits assumed): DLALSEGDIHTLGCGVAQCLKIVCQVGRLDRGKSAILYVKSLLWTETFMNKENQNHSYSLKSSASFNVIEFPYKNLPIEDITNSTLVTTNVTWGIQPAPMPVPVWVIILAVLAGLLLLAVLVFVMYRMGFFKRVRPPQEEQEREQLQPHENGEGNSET
For data set [1], the target named is Integrin alpha-IIb/beta-3 (Homo sapiens, UniProt P05106+P08514). The experiment in a line: Binding affinity to human integrin […] receptor by TRF assay. Format: protein-complex assay. The essentials: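 Purified αIIbβ3 coated overnight at 4 °C in buffer A (50 mM Tris–HCl pH 7.4, 100 mM NaCl, 1 mM each MgCl₂, CaCl₂, MnCl₂), then blocked with 1% BSA for 1 h at RT. Compound plus 20 nM Eu³⁺-fibrinogen in buffer A with DTPA and 0.05% BSA, 1 h at RT. After washing, enhancement solution was added for 10 min with shaking and time-resolved fluorescence was read.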
Sequence of Integrin alpha-IIb/beta-3 (P05106 27-788 limits assumed): as the sequence (P05106 27-788 limits assumed) above
Sequence of Integrin alpha-IIb/beta-3 (P08514 32-887 limits assumed): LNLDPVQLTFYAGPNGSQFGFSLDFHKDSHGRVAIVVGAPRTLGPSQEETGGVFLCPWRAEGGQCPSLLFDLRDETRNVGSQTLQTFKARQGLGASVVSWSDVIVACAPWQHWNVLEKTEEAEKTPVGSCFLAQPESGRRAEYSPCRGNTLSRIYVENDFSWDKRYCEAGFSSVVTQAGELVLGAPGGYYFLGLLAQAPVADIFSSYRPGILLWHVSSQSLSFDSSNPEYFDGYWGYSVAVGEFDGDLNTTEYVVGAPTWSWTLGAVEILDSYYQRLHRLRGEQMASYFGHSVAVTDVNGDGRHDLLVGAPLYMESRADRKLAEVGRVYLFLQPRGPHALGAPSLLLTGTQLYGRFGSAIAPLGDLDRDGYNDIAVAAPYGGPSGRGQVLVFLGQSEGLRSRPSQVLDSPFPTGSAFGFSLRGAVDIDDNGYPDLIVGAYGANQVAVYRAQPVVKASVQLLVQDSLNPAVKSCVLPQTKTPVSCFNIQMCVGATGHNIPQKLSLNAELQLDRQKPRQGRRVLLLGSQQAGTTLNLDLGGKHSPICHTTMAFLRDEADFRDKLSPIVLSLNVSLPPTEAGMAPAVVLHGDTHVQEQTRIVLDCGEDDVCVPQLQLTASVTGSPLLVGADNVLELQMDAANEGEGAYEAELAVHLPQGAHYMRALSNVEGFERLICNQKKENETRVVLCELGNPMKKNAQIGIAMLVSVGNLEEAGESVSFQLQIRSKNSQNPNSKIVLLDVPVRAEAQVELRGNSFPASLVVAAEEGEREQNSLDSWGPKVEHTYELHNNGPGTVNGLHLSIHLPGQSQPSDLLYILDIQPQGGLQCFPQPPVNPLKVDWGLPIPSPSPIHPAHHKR
Sequence of Integrin alpha-IIb/beta-3 (P08514 891-1039 limits assumed): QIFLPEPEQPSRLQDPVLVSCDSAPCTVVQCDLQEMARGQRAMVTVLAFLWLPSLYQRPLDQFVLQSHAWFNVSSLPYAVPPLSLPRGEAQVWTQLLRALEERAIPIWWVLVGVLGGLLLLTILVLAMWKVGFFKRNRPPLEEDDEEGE

The test system of data set [2] is HUVEC. Description: Inhibition of VEGF-induced HUVEC proliferation after 48 hrs. In kind it is functional, cell-based. The following applies: Homo sapiens.
In data set [3] the test system is HUVEC. The experiment in a line: Inhibition of FGF-induced HUVEC proliferation after 48 hrs. In kind it is functional, cell-based. As to conditions: Homo sapiens. Put shortly: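 HUVEC were seeded at 1000 cells/well in complete EBM-2 and cultured 24 h at 37 °C with 5% CO₂. Medium was replaced with EBM-2 containing 2% FBS, 3 ng/mL FGF and compound, and cells were grown a further 48 h. Cells were fixed in glutaraldehyde, stained with crystal violet, destained in acetic acid and read by absorbance at 595. Means of two experiments with SD.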

The subject of data set [4] is HUVEC. The experiment in a line: Inhibition of HUVEC migration after 4 hrs. Format: functional, cell-based. As to conditions: Homo sapiens. Put shortly: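 Boyden-chamber filters were coated with vitronectin in HEPES/NaCl/divalent-cation buffer for 1 h at 37 °C, then blocked with 2% BSA for 1 h. HUVEC were added to the upper chamber at 20,000/well in migration buffer with or without compound and incubated 4 h at 37 °C. Non-migrated cells were removed; migrated cells were fixed, stained with crystal violet, photographed and quantified. Means of two experiments with SD.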

Data set [5] is described as follows: Apparent permeability across human Caco-2 cells. Format: ADME, cell-based.

Take `Cn1c(N)nc2c(Oc3ccc(C(=O)NCCC(=O)O)cc3)cccc21`: the values for the IC50 at Integrin alpha-V and at Integrin alpha-V/beta-3 were 2050 nM and 230 nM, respectively.
As to `Cn1c(N)nc2c(Oc3ccc4c(c3)CN(CCC(=O)O)C4=O)cccc21`, the IC50 in data set [1] was more than 10000 nM; on Integrin alpha-V it was 4800 nM; on Integrin alpha-V/beta-3, 180 nM.
For `Cn1c(N)nc2c(Oc3ccc4c(c3)CCN(CCC(=O)O)C4=O)cccc21` the same measures were more than 10000 nM, 600 nM and 39 nM.
As to `O=C(O)CCN1CCc2cc(Oc3cccc4c3nc3n4CCCN3)ccc2C1=O`, the IC50 in data set [1] turned out to be 6300 nM; at Integrin alpha-V it was 310 nM; at Integrin alpha-V/beta-3, 7 nM.
With `O=C(O)CC(c1ccc2c(c1)OCO2)N1CCc2cc(Oc3cccc4c3nc3n4CCCN3)ccc2C1=O` (stereo not given), the IC50 in the data set on HUVEC [2] was 1100 nM; in the data set on HUVEC [3], 2900 nM; in data set [1], 167 nM; on Integrin alpha-V, 14 nM; at Integrin alpha-V/beta-3 it was 2 nM; in the data set on HUVEC [4], 40 nM. For the same compound, the Papp in data set [5] turned out to be 8.96 ×10⁻⁶ cm/s.
For `O=C(O)CC(c1cccnc1)N1CCc2cc(Oc3cccc4c3nc3n4CCCN3)ccc2C1=O` (stereo not given), the IC50 came out at 4300 nM in the data set on HUVEC [2]; 1100 nM in the data set on HUVEC [3]; 323 nM in data set [1]; 5 nM at Integrin alpha-V; 1 nM on Integrin alpha-V/beta-3; 37 nM in the data set with HUVEC [4].
As for `Cn1c(N)nc2c(Oc3ccc4c(c3)CCCN(CCC(=O)O)C4=O)cccc21`, the values for the IC50 (in data set [1]; at Integrin alpha-V; at Integrin alpha-V/beta-3) were more than 10000 nM, 4300 nM and 370 nM, respectively.
With `CC(C)[C@@H]1NC(=O)[C@@H](Cc2ccccc2)NC(=O)[C@H](CC(=O)O)NC(=O)CNC(=O)[C@H](CCCN=C(N)N)NC1=O` [CYCLORGDFV], the IC50 in the data set on HUVEC [2] was found to be 4500 nM; with HUVEC [3], 3100 nM; in the data set on HUVEC [4] it was 530 nM.
